Measurements: ChEMBL document CHEMBL3588757, “Structure-based design, synthesis and biological testing of piperazine-linked bis-epipodophyllotoxin etoposide analogs” (Bioorg Med Chem, 2015)

Tests used:
[1] = system: OVCAR-8; test: Cytotoxicity against human OVCAR8 cells assessed as cell growth at 5 uM by SRB assay; type: functional; conditions: read-out: Activity
[2] = system: BT-549; test: Cytotoxicity against human BT549 cells assessed as cell growth at 0.5 uM by SRB assay; type: functional; conditions: read-out: Activity
[3] = system: NCI-H522; test: Cytotoxicity against human NCI-H522 cells assessed as cell growth at 0.05 uM by SRB assay; type: functional; conditions: read-out: Activity
[4] = system: HOP-92; test: Cytotoxicity against human HOP92 cells assessed as cell growth at 0.05 uM by SRB assay; type: functional; conditions: read-out: Activity
How it was run: (§1)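 Measured in the NCI-60 human tumour cell line panel using five-dose testing. Growth was recorded at each dose for each cell line, and a GI50 was derived for each line.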

[5] = Cytotoxicity against human Hs578T cells by SRB assay; type: functional; conditions: Hs-578T; how it was run: as §1
[6] = system: OVCAR-8; test: Cytotoxicity against human OVCAR8 cells by SRB assay; type: functional
How it was run: (§2)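 NCI-60 panel screen; 5-dose testing giving GI50 per cell line, plus a single 10 µM one-dose test. Method details not given beyond the NCI screen.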

[7] = system: KM12; test: Cytotoxicity against human KM12 cells assessed as cell growth at 0.05 uM by SRB assay; type: functional; conditions: read-out: Activity
[8] = system: MDA-MB-231; test: Cytotoxicity against human MDA-MB-231/ATCC cells assessed as cell growth at 50 uM by SRB assay; type: functional; conditions: read-out: Activity
[9] = system: SK-OV-3; test: Cytotoxicity against human SKOV3 cells assessed as cell growth at 0.5 uM by SRB assay; type: functional; conditions: read-out: Activity
[10] = system: OVCAR-3; test: Cytotoxicity against human OVCAR3 cells assessed as cell growth at 0.005 uM by SRB assay; type: functional; conditions: read-out: Activity
[11] = system: LOX IMVI; test: Cytotoxicity against human LOXIMVI cells assessed as cell growth at 0.005 uM by SRB assay; type: functional; conditions: read-out: Activity
[12] = system: SNB-75; test: Cytotoxicity against human SNB75 cells assessed as cell growth at 0.005 uM by SRB assay; type: functional; conditions: read-out: Activity
[13] = system: K562; test: Cytotoxicity against human K562 cells assessed as cell growth inhibition after 72 hrs by MTS assay; type: functional, cell-based; conditions: K562, 72 h
[14] = system: TK-10; test: Cytotoxicity against human TK10 cells by SRB assay; type: functional; how it was run: as §2
[15] = system: RXF 393; test: Cytotoxicity against human RXF393 cells by SRB assay; type: functional; how it was run: as §2
[16] = system: NCI-H322M; test: Cytotoxicity against human NCI-H322M cells assessed as cell growth at 5 uM by SRB assay; type: functional; conditions: read-out: Activity
[17] = system: MCF7; test: Cytotoxicity against human MCF7 cells assessed as cell growth at 0.5 uM by SRB assay; type: functional; conditions: read-out: Activity
[18] = system: SK-MEL-2; test: Cytotoxicity against human SK-MEL-2 cells assessed as cell growth at 5 uM by SRB assay; type: functional; conditions: read-out: Activity
[19] = system: UACC-62; test: Cytotoxicity against human UACC62 cells assessed as cell growth at 0.5 uM by SRB assay; type: functional; conditions: read-out: Activity
[20] = system: SF-539; test: Cytotoxicity against human SF539 cells assessed as cell growth at 5 uM by SRB assay; type: functional; conditions: read-out: Activity
[21] = system: UACC-62; test: Cytotoxicity against human UACC62 cells assessed as cell growth at 0.05 uM by SRB assay; type: functional; conditions: read-out: Activity
[22] = system: KM12; test: Cytotoxicity against human KM12 cells by SRB assay; type: functional; how it was run: as §2
[23] = target: DNA topoisomerase 2-alpha (Homo sapiens) (UniProt P11388); test: Inhibition of full-length human recombinant topoisomerase 2-alpha mediated relaxation and cleavage of supercoiled pBR322 plasmid DNA to linear DNA by ethidium bromide staining based gel electrophoresis assay
Chain of DNA topoisomerase 2-alpha (Homo sapiens) (P11388 whole entry): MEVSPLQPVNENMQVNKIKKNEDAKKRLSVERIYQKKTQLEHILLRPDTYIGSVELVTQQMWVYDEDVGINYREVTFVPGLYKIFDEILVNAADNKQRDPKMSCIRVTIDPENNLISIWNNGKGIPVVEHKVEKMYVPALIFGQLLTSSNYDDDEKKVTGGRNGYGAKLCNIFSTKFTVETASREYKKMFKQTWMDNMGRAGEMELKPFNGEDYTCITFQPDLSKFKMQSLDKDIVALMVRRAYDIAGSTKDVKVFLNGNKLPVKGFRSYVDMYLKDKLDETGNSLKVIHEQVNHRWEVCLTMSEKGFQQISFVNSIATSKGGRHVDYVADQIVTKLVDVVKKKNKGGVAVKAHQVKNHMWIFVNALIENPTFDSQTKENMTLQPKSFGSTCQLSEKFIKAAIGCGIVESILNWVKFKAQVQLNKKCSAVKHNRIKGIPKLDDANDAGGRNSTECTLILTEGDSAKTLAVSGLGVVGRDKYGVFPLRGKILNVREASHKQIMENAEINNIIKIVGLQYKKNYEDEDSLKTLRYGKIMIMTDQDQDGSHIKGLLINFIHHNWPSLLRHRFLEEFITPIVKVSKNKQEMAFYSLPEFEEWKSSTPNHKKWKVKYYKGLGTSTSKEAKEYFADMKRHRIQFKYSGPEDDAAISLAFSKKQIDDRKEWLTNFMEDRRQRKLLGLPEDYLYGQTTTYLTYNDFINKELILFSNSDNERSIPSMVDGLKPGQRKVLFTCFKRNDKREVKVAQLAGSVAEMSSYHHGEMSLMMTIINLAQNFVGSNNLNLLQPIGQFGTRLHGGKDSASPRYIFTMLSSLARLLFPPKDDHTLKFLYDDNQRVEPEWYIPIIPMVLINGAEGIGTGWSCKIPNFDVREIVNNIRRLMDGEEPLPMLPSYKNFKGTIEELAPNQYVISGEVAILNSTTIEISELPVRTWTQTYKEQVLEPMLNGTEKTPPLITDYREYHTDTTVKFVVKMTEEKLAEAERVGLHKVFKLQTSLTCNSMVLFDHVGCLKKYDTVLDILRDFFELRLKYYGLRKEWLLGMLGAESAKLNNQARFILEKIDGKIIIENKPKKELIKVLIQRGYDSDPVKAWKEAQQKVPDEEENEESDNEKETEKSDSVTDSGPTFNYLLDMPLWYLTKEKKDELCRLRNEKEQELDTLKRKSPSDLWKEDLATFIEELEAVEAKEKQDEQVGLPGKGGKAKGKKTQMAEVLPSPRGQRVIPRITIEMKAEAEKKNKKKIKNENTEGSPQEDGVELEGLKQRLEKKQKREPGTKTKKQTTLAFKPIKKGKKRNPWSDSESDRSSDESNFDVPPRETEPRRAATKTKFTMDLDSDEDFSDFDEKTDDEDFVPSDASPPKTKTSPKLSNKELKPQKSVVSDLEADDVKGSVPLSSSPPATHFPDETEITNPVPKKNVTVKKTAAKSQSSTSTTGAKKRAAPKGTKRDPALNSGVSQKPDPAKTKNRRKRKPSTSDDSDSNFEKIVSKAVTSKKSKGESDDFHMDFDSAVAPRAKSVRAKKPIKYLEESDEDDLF
How it was run: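 Recombinant full-length human topoisomerase IIα with supercoiled pBR322 DNA at 37 °C. Components mixed on ice before drug addition. Complexes trapped with SDS; products run on ethidium bromide gels. Linear DNA identified against a HindIII-linearized marker; repeated on three days.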

[24] = system: SF-268; test: Cytotoxicity against human SF268 cells assessed as cell growth at 5 uM by SRB assay; type: functional; conditions: read-out: Activity
[25] = system: UACC-257; test: Cytotoxicity against human UACC257 cells by SRB assay; type: functional; how it was run: as §2
[26] = system: 786-0; test: Cytotoxicity against human 786-0 cells assessed as cell growth at 0.005 uM by SRB assay; type: functional; conditions: read-out: Activity
[27] = system: SW-620; test: Cytotoxicity against human SW620 cells assessed as cell growth at 5 uM by SRB assay; type: functional; conditions: read-out: Activity
[28] = system: HCT-15; test: Cytotoxicity against human HCT15 cells assessed as cell growth at 0.005 uM by SRB assay; type: functional; conditions: read-out: Activity; how it was run: as §1
[29] = system: NCI-H23; test: Cytotoxicity against human NCI-H23 cells assessed as cell growth at 50 uM by SRB assay; type: functional; conditions: read-out: Activity
[30] = system: SK-MEL-5; test: Cytotoxicity against human SK-MEL-5 cells assessed as cell growth at 0.005 uM by SRB assay; type: functional; conditions: read-out: Activity
[31] = system: HOP-92; test: Cytotoxicity against human HOP92 cells assessed as cell growth at 0.5 uM by SRB assay; type: functional; conditions: read-out: Activity; how it was run: as §1
[32] = system: CCRF-CEM; test: Cytotoxicity against human CCRF-CEM cells assessed as cell growth at 0.005 uM by SRB assay; type: functional; conditions: read-out: Activity
[33] = system: IGROV-1; test: Cytotoxicity against human IGROV1 cells assessed as cell growth at 0.05 uM by SRB assay; type: functional; conditions: read-out: Activity; how it was run: as §1
[34] = system: SN12C; test: Cytotoxicity against human SN12C cells by SRB assay; type: functional; how it was run: as §2
[35] = system: SK-OV-3; test: Cytotoxicity against human SKOV3 cells by SRB assay; type: functional; how it was run: as §2
[36] = system: HOP-62; test: Cytotoxicity against human HOP62 cells assessed as cell growth at 0.005 uM by SRB assay; type: functional; conditions: read-out: Activity; how it was run: as §1
[37] = system: SW-620; test: Cytotoxicity against human SW620 cells assessed as cell growth at 0.05 uM by SRB assay; type: functional; conditions: read-out: Activity
[38] = read-out: LC50 (the source's name)
[39] = read-out: pLC50 (the source's name) (converted)

COc1cc([C@@H]2c3cc4c(cc3[C@@H](NC(=O)CN3CCN(CCCCCCCCCCN5CCN(CC(=O)N[C@@H]6c7cc8c(cc7[C@@H](c7cc(OC)c(O)c(OC)c7)[C@H]7C(=O)OC[C@@H]76)OCO8)CC5)CC3)[C@H]3COC(=O)[C@H]23)OCO4)cc(OC)c1O
growth at 5 µM [1]: -28%
growth at 0.5 µM [2]: 58%
growth at 0.05 µM [3]: 39%
growth at 0.05 µM [4]: 73%
GI50 ([5]; read-out: GI50): 2800 nM
CC50 [5, 38]: > 50000 nM
TGI ([5]; read-out: TGI): 22200 nM
GI50 ([5]; read-out: pGI50 (converted)): 2820 nM
CC50 [5, 39]: > 50100 nM
TGI ([5]; read-out: pTGI (converted)): 22400 nM
GI50 ([6]; read-out: GI50): 514 nM
CC50 [6, 38]: > 50000 nM
TGI ([6]; read-out: TGI): 2200 nM
GI50 ([6]; read-out: pGI50 (converted)): 513 nM
CC50 [6, 39]: > 50100 nM
TGI ([6]; read-out: pTGI (converted)): 2190 nM
growth at 0.05 µM [7]: 91%
growth at 50 µM [8]: -54%
growth at 0.5 µM [9]: 52%
growth at 0.005 µM [10]: 100%
growth at 0.005 µM [11]: 86%
growth at 0.005 µM [12]: 95%
IC50 [13]: 44 nM
GI50 ([14]; read-out: GI50): 1440 nM
CC50 [14, 38]: 15400 nM
TGI ([14]; read-out: TGI): 4570 nM
GI50 ([14]; read-out: pGI50 (converted)): 1450 nM
CC50 [14, 39]: 15500 nM
TGI ([14]; read-out: pTGI (converted)): 4570 nM
GI50 ([15]; read-out: GI50): 791 nM
CC50 [15, 38]: > 50000 nM
TGI ([15]; read-out: TGI): 2380 nM
GI50 ([15]; read-out: pGI50 (converted)): 794 nM
CC50 [15, 39]: > 50100 nM
TGI ([15]; read-out: pTGI (converted)): 2400 nM
growth at 5 µM [16]: -42%
growth at 0.5 µM [17]: 30%
growth at 5 µM [18]: 47%
growth at 0.5 µM [19]: 81%
growth at 5 µM [20]: -88%
growth at 0.05 µM [21]: 90%
GI50 ([22]; read-out: GI50): 892 nM
CC50 [22, 38]: > 50000 nM
TGI ([22]; read-out: TGI): 2950 nM
GI50 ([22]; read-out: pGI50 (converted)): 891 nM
CC50 [22, 39]: > 50100 nM
TGI ([22]; read-out: pTGI (converted)): 2950 nM
Effect on topoisomerase 2-alpha DNA cleavage (qualitative) [23]: Dose-dependent effect
growth at 5 µM [24]: -34%
GI50 ([25]; read-out: GI50): 679 nM
CC50 [25, 38]: 2630 nM
TGI ([25]; read-out: TGI): 1340 nM
GI50 ([25]; read-out: pGI50 (converted)): 676 nM
CC50 [25, 39]: 2630 nM
TGI ([25]; read-out: pTGI (converted)): 1350 nM
growth at 0.005 µM [26]: 97%
growth at 5 µM [27]: -63%
growth at 0.005 µM [28]: 99%
growth at 50 µM [29]: -92%
growth at 0.005 µM [30]: 102%
growth at 0.5 µM [31]: 21%
growth at 0.005 µM [32]: 97%
growth at 0.05 µM [33]: 83%
GI50 ([34]; read-out: GI50): 185 nM
CC50 [34, 38]: > 50000 nM
TGI ([34]; read-out: TGI): 5820 nM
GI50 ([34]; read-out: pGI50 (converted)): 186 nM
CC50 [34, 39]: > 50100 nM
TGI ([34]; read-out: pTGI (converted)): 5890 nM
GI50 ([35]; read-out: GI50): 557 nM
CC50 [35, 38]: 16500 nM
TGI ([35]; read-out: TGI): 5430 nM
GI50 ([35]; read-out: pGI50 (converted)): 562 nM
CC50 [35, 39]: 16600 nM
TGI ([35]; read-out: pTGI (converted)): 5370 nM
growth at 0.005 µM [36]: 88%
growth at 0.05 µM [37]: 75%
